Screening data from PubChem.
An excerpt weighted towards active compounds, which were near 1.8% of everything screened.
SUMO HTRF inh: SUMOylation inhibition; P63279; HTRF SUMOylation assay, SAE1/SAE2 + UBC9, in vitro; inhibition, % at 35 µM; 290,000 compounds, 0.36% hits; AID 2006; in the data active = inhibition above about 50%, passing the limit was not always enough; inconclusive = no clear call, values can overlap the other calls
PABP1 MLLE inh: blocks PAM2 peptide binding to the PABP1 MLLE domain | 360,000 compounds, 0.36% hits | GST-MLLE / FITC-PAM2 fluorescence polarization | P11940 | inhibition, % at 20 µM; in the data active = inhibition above about 35%, passing the limit was not always enough;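 note: plate controls were DMSO wells with GST-MLLE for no effect and wells lacking GST-MLLE protein for full effect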
Target sequence (P11940 whole entry, looked up, the tested form may be a part): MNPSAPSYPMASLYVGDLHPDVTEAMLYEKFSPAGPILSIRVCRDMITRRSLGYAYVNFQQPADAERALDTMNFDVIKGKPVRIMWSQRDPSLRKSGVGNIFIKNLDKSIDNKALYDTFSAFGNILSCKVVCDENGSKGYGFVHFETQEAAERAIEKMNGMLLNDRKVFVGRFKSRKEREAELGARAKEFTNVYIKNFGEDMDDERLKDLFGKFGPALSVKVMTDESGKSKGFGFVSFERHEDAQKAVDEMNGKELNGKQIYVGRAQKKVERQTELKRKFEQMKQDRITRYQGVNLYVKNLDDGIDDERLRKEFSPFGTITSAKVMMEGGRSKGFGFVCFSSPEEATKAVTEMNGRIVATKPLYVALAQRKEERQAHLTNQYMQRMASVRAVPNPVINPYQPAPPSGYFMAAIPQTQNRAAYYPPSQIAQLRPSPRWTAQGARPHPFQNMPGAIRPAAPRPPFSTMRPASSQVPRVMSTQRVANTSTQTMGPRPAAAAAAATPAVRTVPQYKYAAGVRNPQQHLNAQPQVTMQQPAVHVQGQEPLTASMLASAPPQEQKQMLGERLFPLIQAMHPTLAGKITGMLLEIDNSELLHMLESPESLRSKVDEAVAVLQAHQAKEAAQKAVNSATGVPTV
eIF4E 4G PPI: eIF4E/eIF4G interaction inhibition in translation initiation. P63073+Q04637. TR-FRET eIF4E-eIF4GI(517-606) binding, 2 h. inhibition, % at 21.7 µM. 220,000 compounds, 0.37% hits. AID 782;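 active = inhibition above about 30%, limit read from the data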;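 note: 0% = full FRET control wells and 100% = background wells lacking eIF4GI fragment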
eIF4H FP inh: inhibitors of RNA binding by human eIF4H; Q15056; eIF4H fluorescence polarization binding assay; inhibition, % at 35 µM; 290,000 compounds, 0.94% hits;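 note: calls also rest on retests at 20 µM and on dose response follow-up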
PABP polyA inh: blocks human PABP binding to poly(A) RNA | P11940 | fluorescence polarization | calls only at 35 µM | 290,000 compounds, 1% hits;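 note: calls also rest on retests at 20 µM and on dose response follow-up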
core dimer inh: HCV core protein dimerization inhibition; TR-FRET GST/Flag-core106 dimerization, 1536-well; inhibition, % at 5 µM; 300,000 compounds, 0.33% hits;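 active = inhibition above the mean of all tested compounds plus 3 SD, set per screening campaign, cut at about 45% in these data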
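assay system = GST-tagged and Flag-tagged HCV core protein residues 1-106 | controls = unlabelled core106 and no-GST-core106 wells | incubation = compound-protein-antibody incubation 4 h at 22.5 °C | probe or stimulus = Eu donor and XL665 acceptor anti-tag antibodies | read-out = % inhibition based on acceptor/donor emission ratio | signal = TR-FRET 671 and 617 nm emission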
Numbers without * were called inactive; i = inactive; ? = inconclusive; nt = no result given; + = active, no number; [ ] = another dose, or the depositor's remark. Unless noted, the rule behind the calls is not given here.

SMILES	SUMO HTRF inh	PABP1 MLLE inh	eIF4E 4G PPI	eIF4H FP inh	PABP polyA inh	core dimer inh
Cn1c(=O)c2c(=O)cc(N)[nH]c2n(C)c1=O	-3	43*	-2	44	i	-1
C[C@H]1CN([C@@H](C)CO)C(=O)Cc2cc(NS(=O)(=O)c3cccs3)ccc2O[C@H]1CN(C)S(=O)(=O)c1cn(C)cn1	nt	5	nt	nt	nt	nt
Cc1c(C(=O)Nc2ccc(Cl)cc2)c2ccccn2c1CCc1ccncc1	-13	-38	-6	12	i	4
COc1ccc(Cc2nnc(NC(=O)Cc3cccs3)s2)cc1OC	2	-13	37*	2	i	74*
COc1cc(/C=C/C(=O)OCC(=O)Nc2ccc([N+](=O)[O-])cc2)ccc1O	-8	-3	5	3	i	5
Cc1ccc2[nH]c3ccccc3c(=O)c2c1	29	10	nt	-5	i	8
Cc1ccc(S(=O)(=O)c2cc3c(=O)n4ccccc4nc3n(Cc3ccco3)c2=N)cc1C	61	nt	9	67*	+	70*
O=S(=O)(NCCCSc1ccccc1)c1ccccc1F	-3	43*	nt	-9	i	0
Cc1cc2cc(CNC(=O)c3cccc([N+](=O)[O-])c3)ccc2n1C	-18	-14	5	46	i	4
COc1ccc(/C=C2\SC(=S)N(CC(=O)NC3CCS(=O)(=O)C3)C2=O)cc1 (stereo not drawn)	21	5	nt	0	i	12
Cc1ccc(N2CSC3=C(C#N)C(c4cccs4)CC(=O)N3C2)cc1 (stereo not drawn)	55	-30	1	61*	+	18
Cc1ccccc1/C=N/Nc1nc2ccccc2[nH]1	-11	-84	0	-1	i	-16
COCCN1CCC(CNCc2c(C(=O)N3CCCCC3)nc3c(C)cccn23)C1 (stereo not drawn)	19	9	-6	62*	+	2
Cc1ccc2nc(/C(C#N)=C\c3ccc(Oc4ccc([N+](=O)[O-])cn4)cc3)[nH]c2c1	22	-67	1	?	i	25
C#CCOCCOCCOCCNc1nc(N2CCOCC2)nc(N2CCN(C(=O)[C@H](C)n3cc(CCC(=O)O)nn3)CC2)n1	nt	5	nt	nt	nt	nt
COCc1cc(=O)n2[nH]c(-c3ccco3)cc2n1	21	15	2	-1	i	2
CC(C)n1c(SCC(=O)Nc2nncs2)nnc1-c1ccco1	12	nt	nt	72*	+	1
Cc1ccc(C(=O)CSc2ncn[nH]2)cc1	20	14	26	8	i	-3
O=C(COC(=O)c1cncc(Br)c1)NCc1ccco1	8	7	-7	97*	+	25
CC(Oc1ccc(Br)cc1)C(=O)NCC1(N2CCCCC2)CCCCC1 (stereo not drawn)	nt	-32	nt	nt	nt	nt
COc1ccc(-c2noc(CSc3nc(N)c(-c4ccccc4)c(=O)[nH]3)n2)cc1OC	-6	-2	46*[fluorescence artefact?]	-6	i	2
CN1CCc2c(sc3c2C(=O)NC(c2ccccc2)N3)C1 (stereo not drawn)	9	-48	3	63*	+	-1
CCn1c2ccccc2c2cc(NC(=O)c3coc(=O)c(Br)c3)ccc21	4	104	22	105*	i	4
CC(c1nc2ccccc2c(=O)[nH]1)N(C)c1ccc2ccccc2c1 (stereo not drawn)	-3	42*	10	17	i	-8
CC(=O)Nc1ccc(/C=C/c2noc(-c3ccccc3O)n2)cc1	31	-15	nt	-1	i	3
SMILES	SUMO HTRF inh	PABP1 MLLE inh	eIF4E 4G PPI	eIF4H FP inh	PABP polyA inh	core dimer inh
COc1ccc(C(C)=O)c2c(O)cccc12	11	11	2	18	i	3
O=C(Nc1cccc([N+](=O)[O-])c1)c1cccc(C(=O)Nc2cccc([N+](=O)[O-])c2)c1	25	-1	35*	9	i	11
Cc1ccc(COC(=O)CCN=C2NS(=O)(=O)c3ccccc32)cc1	nt	-6	nt	nt	nt	-1
Cc1ccc(-c2csc(NC(=O)c3ccc(S(=O)(=O)N4CCc5ccccc54)cc3)n2)cc1	-3	5	-2	-4	i	67*
COC(=O)C1=C(C(=O)OC)C(c2cc(Br)ccc2O)c2sc(=O)[nH]c2S1 (stereo not drawn)	-41	44*	3	0	i	-5
Cc1ccc(C)c(N2CCN(C(=O)c3ccc4nc(N5CCOCC5)sc4c3)CC2)c1	-5	-25	nt	-2	i	3
O=C(NC(=S)Nc1cccc2cccnc12)c1cccs1	8	48*	-1	4	i	8
O=C(CSc1nnc(C2COc3ccccc3O2)o1)N1CCN(c2ccccc2)CC1 (stereo not drawn)	4	7	2	-3	i	1
O=C(CSc1ccc2nnc(CCNC(=O)c3ccccc3)n2n1)Nc1ccc(F)cc1F	19	4	nt	-6	i	11
O=C(N1CCOCC1)N1CCN(S(=O)(=O)c2ccc(F)cc2)CC1	15	9	nt	-3	i	-13
CCOC(=O)c1ccc(S(=O)(=O)NNC(=O)COc2cccc(C)c2)cc1	-6	1	2	0	i	3
COc1ccccc1N1CCN(C(=O)c2ccc3nc(-c4ccco4)c(-c4ccco4)nc3c2)CC1	72*	13	7	92	i	25
CCc1nnc(NC(=O)CCC(=O)N2CCN(CCOc3ccc(C)cc3)CC2)s1	13	3	-6	50*	i	5
N#Cc1ccc2c(=O)n(-c3ccccc3)sc2c1	nt	39*	nt	nt	nt	nt
O=C(N/N=C/c1ccc(-c2ccc(Cl)c(C(=O)O)c2)o1)c1cc2c(ccc3ccccc32)o1	51*	-7	25	76*	+	22
COc1ccccc1NC(=O)C1CC(C)OC1=O (stereo not drawn)	nt	12	nt	nt	nt	1
Oc1ccccc1C1=NC(c2ccccc2)NC(c2ccccc2)C1 (stereo not drawn)	nt	17	nt	nt	nt	nt
COc1cc(CC(=O)NCCc2ccc(S(N)(=O)=O)cc2)cc(OC)c1OC	13	-4	81*	-2	i	-10
